{"source": "paper PMC2865030", "about": "(Biochemical Journal, 2008)", "target": "yeast Hsp90 M705V", "assay": "ITC of TPR-domain proteins with yeast Hsp90 M705V", "type": "binding", "conditions": "300 μM CHIP injected into 30 μM yeast Hsp90 M705V, 30 °C, pH 8.0", "summary_of_the_method": "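ITC: mouse CHIP or yeast Tah1 (His tags cleaved) at 300 µM was titrated as 9–11 injections of 27 µl into 30 µM yeast Hsp90 M705V. Runs were at 30 °C for CHIP and 4 °C for Tah1, in 20 mM Tris/HCl pH 8.0, 1 mM EDTA, 5 mM NaCl. Data were corrected for separately measured heat of dilution and fitted by nonlinear least squares for stoichiometry, binding constant and enthalpy.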", "data": [{"molecule": "CHIP: mouse C-terminal of Hsp70-interacting protein, TPR-domain co-chaperone involved in ubiquitylation of chaperone-bound client proteins (protein, left off: His-PreScission tag, end not stated, cleaved) MKGKEEKEGGARLGTGGGGSPDKSPSAQELKEQGNRLFVGRKYPEAAACYGRAITRNPLVAVYYTNRALCYLKMQQPEQALADCRRALELDGQSVKAHFFLGQCQLEMESYDEAIANLQRAYSLAKEQRLNFGDDIPSALRIAKKKRWNSIEERRIHQESELHSYLTRLIAAERERELEECQRNHEGHEDDGHIRAQQACIEAKHDKYMADMDELFSQVDEKRKKRDIPDYLCGKISFELMREPCITPSGITYDRKDIEEHLQRVGHFDPVTRSPLTQEQLIPNLAMKEVIDAFISENGWVEDY", "values": [{"measurement": "Kd", "result": "6.7 ± 0.62", "unit": "µM"}]}]}
